One test concerns NMDA receptors. The format is cell-based. The note with it: for NMDA receptor antagonism (in words): cerebellar granule neurons, glutamate or NMDA 100 μM + glycine 10 μM.
The subject of test [1] is bloodstream form T. brucei (strain 427). As to the kind of experiment: T. brucei culturing and drug test. The format is cell-based, Trypanosoma brucei. The note with it: for Trypanocidal activity (in words): at concentrations up to 5 mg mL^−1; for Trypanocidal properties (in words): bloodstream form T. brucei. In outline: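 Parasites were kept at 37 °C in modified Iscove's medium (pH 7.4) and grown for 48 h with a range of test compound concentrations. Cell density at each concentration was counted by hemocytometer and expressed as percent of untreated control growth. Concentrations giving 50% and 90% growth inhibition (IC₅₀, IC₉₀) were determined. Run in triplicate.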

For test [2], the system named is herpes simplex virus type 1. It is filed as cell-based. The note with it: microscopy and MTS assay. A general note: Formazan colour is commonly taken as a measure of viable cells.
Test [3] concerns herpes simplex virus type 2. It is filed as cell-based. The note with it: microscopy and MTS assay.
Another test concerns vaccinia virus. It is filed as cell-based.
The test system of the next test is feline coronavirus. It is filed as cell-based. The conditions noted are these: microscopy and MTS assay.
The next test has as its system parainfluenza-3 virus. The format is cell-based. The conditions noted are these: microscopy and MTS assay.
The test system of test [4] is respiratory syncytial virus. It is filed as cell-based. The conditions noted are these: microscopy and MTS assay.
Test [5] deals with vesicular stomatitis virus. The format is cell-based.
The next test concerns sindbis virus. It is filed as cell-based. The note with it: microscopy and MTS assay.
A further test relates to Punta Toro virus. It is filed as cell-based. The conditions noted are these: microscopy and MTS assay.
A further test has as its system Coxsackievirus B4. The format is cell-based. The conditions noted are these: microscopy and MTS assay.
For a further test, the system named is Reovirus-1. The format is cell-based. The conditions noted are these: microscopy and MTS assay.
The test system of another test is influenza virus A/H1N1. It is filed as cell-based, influenza virus A/Puerto Rico/8/34 (H1N1). The conditions noted are these: influenza virus A/H1N1 (A/Puerto Rico/8/34); microscopy and MTS assay.
In the next test the test system is influenza virus A/H3N2. The format is cell-based, influenza virus A/Hong Kong/7/87 (H3N2). The conditions noted are these: influenza virus A/H3N2 (A/Hong Kong/7/87); microscopy and MTS assay.
Another test concerns influenza virus B. It is filed as cell-based, influenza virus B/Hong Kong/5/72. The conditions noted are these: influenza virus B (B/Hong Kong/5/72); microscopy and MTS assay.

Structures can show the parent of a compound that is named as a salt.

With `CCN(CC)C12CC3CC(CC(CC)(C3)O1)C2` [Compound 12, N,N-Diethyl(3-ethyl-2-oxaadamant-1-yl)amine hydrochloride], the “Potency as NMDA receptor antagonist relative to amantadine” value with NMDA receptors (compared with amantadine) was “seven times more potent than amantadine”. In addition, the “Potency as NMDA receptor antagonist relative to memantine” value in the test on NMDA receptors (compared with memantine) is recorded as “ten times less potent than memantine”.

Consider `NC12CC3CC(CC(C3)O1)C2` [Compound 7, (2-Oxaadamant-1-yl)amine hydrochloride], for which the “NMDA receptor antagonism (in words)” value in the test with NMDA receptors is “inactive”. In addition, the “Trypanocidal activity (in words)” value in [1] is listed as “no activity”. The Antiviral activity entry (in [2]; in test [3]; in the test with vaccinia virus; in the test with feline coronavirus; in the test on parainfluenza-3 virus; in test [4]) was “None of the tested compounds displayed activity” in each case. Moreover, the Antiviral activity entry in test [5] is “None of the tested compounds displayed activity”; in the test with sindbis virus it was “None of the tested compounds displayed activity”; in the test on Punta Toro virus it was “None of the tested compounds displayed activity”; in the test on Coxsackievirus B4, “None of the tested compounds displayed activity”; in the test on Reovirus-1, “None of the tested compounds displayed activity”; in the test with influenza virus A/H1N1, “none of the compounds was found to be active”. The Antiviral activity result in the test with influenza virus A/H3N2 and in the test on influenza virus B was “none of the compounds was found to be active” each time.

Regarding `CCC12CC3CC(C1)CC(NCc1ccccc1)(C3)O2` [Compound 13, N-Benzyl(3-ethyl-2-oxaadamant-1-yl)amine hydrochloride], the “Trypanocidal properties (in words)” value in test [1] is “no significant trypanocidal properties”.

On to `NC12CC3CC(C1)CC(C1CCCCC1)(C3)O2` [Compound 10d, (3-cyclohexyl-2-oxaadamant-1-yl)amine hydrochloride], for which the Antiviral activity result (in test [2]; in test [3]; in the test on vaccinia virus; in the test with feline coronavirus; in the test on parainfluenza-3 virus; in test [4]) was “None of the tested compounds displayed activity” in each case. Moreover, the Antiviral activity entry in [5] is “None of the tested compounds displayed activity”; with sindbis virus it was “None of the tested compounds displayed activity”; in the test on Punta Toro virus, “None of the tested compounds displayed activity”; with Coxsackievirus B4, “None of the tested compounds displayed activity”; in the test with Reovirus-1 it was “None of the tested compounds displayed activity”; in the test on influenza virus A/H1N1, “none of the compounds was found to be active”. Besides, the Antiviral activity entry in the test on influenza virus A/H3N2 and in the test on influenza virus B was “none of the compounds was found to be active” throughout.

As for `CN(C)C12CC3CC(CC(C)(C3)O1)C2` [Compound 11a, N,N-Dimethyl(3-methyl-2-oxaadamant-1-yl)amine hydrochloride], in the test with NMDA receptors, the “NMDA receptor antagonism (in words)” value is “inactive”. The “Trypanocidal activity relative to amantadine” value in test [1] (compared with amantadine) is listed as “at least 30 times”. Moreover, the “Trypanocidal activity relative to rimantadine” value in test [1] (compared with rimantadine) is given as “approximately twice”.

Turning to `CC12CC3CC(C1)CC(N)(C3)O2` [Compound 10a, (3-Methyl-2-oxaadamant-1-yl)amine hydrochloride], the “NMDA receptor antagonism (in words)” value in the test on NMDA receptors is “inactive”.

As to `c1ccc(CCNC23CC4CC(CC(C4)O2)C3)cc1` [Compound 2b, N-(2-Phenylethyl)(2-oxaadamant-1-yl)amine hydrochloride], the “Trypanocidal activity (in words)” value in [1] is given as “no activity”.

`CCC12CC3CC(C1)CC(NC)(C3)O2` [Compound 15, N-Methyl(3-ethyl-2-oxaadamant-1-yl)amine hydrochloride]: the “Trypanocidal properties (in words)” value in test [1] is listed as “no significant trypanocidal properties”. Moreover, the Antiviral activity entry (in [2]; in test [3]; in the test on vaccinia virus; in the test on feline coronavirus; in the test with parainfluenza-3 virus; in test [4]) was “None of the tested compounds displayed activity” in each case. In addition, the Antiviral activity entry in [5] was “None of the tested compounds displayed activity”; in the test with sindbis virus it was “None of the tested compounds displayed activity”; in the test on Punta Toro virus it was “None of the tested compounds displayed activity”; in the test with Coxsackievirus B4 it was “None of the tested compounds displayed activity”; with Reovirus-1, “None of the tested compounds displayed activity”; with influenza virus A/H1N1, “none of the compounds was found to be active”. Further, the Antiviral activity entry with influenza virus A/H3N2 and in the test with influenza virus B was “none of the compounds was found to be active” each time.

For the molecule `CN(CCc1ccccc1)C12CC3CC(CC(C3)O1)C2` [Compound 3b, N-Methyl-N-(2-phenylethyl)(2-oxaadamant-1-yl)amine hydrochloride], the “Trypanocidal activity (in words)” value in test [1] is listed as “no activity”.

For `NC12CC3CC(C1)CC(c1ccccc1)(C3)O2` [Compound 10c, (3-Phenyl-2-oxaadamant-1-yl)amine hydrochloride], the “NMDA receptor antagonism (in words)” value with NMDA receptors is on record as “only a weak NMDA receptor antagonist”. Further, the Antiviral activity result (in test [2]; in test [3]; in the test on vaccinia virus; in the test with feline coronavirus; in the test with parainfluenza-3 virus; in test [4]) was “None of the tested compounds displayed activity” in each case. The Antiviral activity entry in [5] is “None of the tested compounds displayed activity”; with sindbis virus, “None of the tested compounds displayed activity”; in the test on Punta Toro virus, “None of the tested compounds displayed activity”; in the test with Coxsackievirus B4, “None of the tested compounds displayed activity”; with Reovirus-1 it was “None of the tested compounds displayed activity”; with influenza virus A/H1N1 it was “none of the compounds was found to be active”. For the same molecule, the Antiviral activity result in the test on influenza virus A/H3N2 and in the test on influenza virus B was “none of the compounds was found to be active” each time.

For `CN(Cc1ccccc1)C12CC3CC(CC(C3)O1)C2` [Compound 3a, N-Benzyl-N-methyl(2-oxaadamant-1-yl)amine], the “NMDA receptor antagonism (in words)” value with NMDA receptors is “inactive”. Also, the “Trypanocidal activity (in words)” value in [1] is “no activity”.

Consider `c1ccc(CN(Cc2ccccc2)C23CC4CC(CC(C4)O2)C3)cc1` [Compound 8, N,N-Dibenzyl(2-oxaadamant-1-yl)amine], for which the “NMDA receptor antagonism (in words)” value in the test with NMDA receptors was “inactive”. For the same molecule, the “Trypanocidal activity (in words)” value in test [1] is “no activity”.

These data come from publication PMC3217223 (Bioorganic & Medicinal Chemistry, 2009).
